Data set [1] has as its system Hepatocyte. The experiment in a line: Stability in Wistar rat hepatocytes assessed as 10,11-epoxide N-glucuronide metabolite formation at 200 uM incubated for 6 hrs by HPLC and LC-MS/Ms method. Type of data set: ADME, cell-based. In short, it runs like this:
(§1)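 Male rat hepatocytes were isolated by collagenase perfusion (≥80% viable) and suspended at 2 × 10^6 cells/mL. They were incubated 6 h at 37 °C with substrate at typically 50–1000 μM, added in methanol (1% final volume); one analogue was tested only at 50 and 200 μM, added in acetonitrile. The reaction was stopped with acetonitrile, and the supernatant was concentrated and analysed by HPLC-UV and ESI LC–MS.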

The test system of data set [2] is Hepatocyte. The experiment in a line: Drug metabolism in Wistar rat hepatocytes assessed as ratio of O-sulfonate II metabolite level to parent compound level at 50 uM incubated for 6 hrs by HPLC and LC-MS/Ms method. Type of data set: ADME, cell-based. Summed up:
(§2)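 Hepatocytes freshly isolated from male rat liver by two-step collagenase perfusion; only cells with ≥80% viability (trypan blue) were used. Cells at 2 × 10^6 cells/mL were shaken at 37 °C for 6 h with substrate at 50 μM, added in methanol (1% final volume). Reactions were stopped with acetonitrile. Metabolites were identified against authentic standards and by ESI LC–MS. Ratios are metabolite:parent compound.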

In data set [3] the test system is Hepatocyte. The experiment in a line: Stability in Wistar rat hepatocytes assessed as metabolite formation at >200 uM incubated for 6 hrs by HPLC and LC-MS/Ms method. The class given is ADME, cell-based. In short, it runs like this:
as §1

For data set [4], the system named is Hepatocyte. The experiment in a line: Drug metabolism in Wistar rat hepatocytes assessed as ratio of O-sulfonate I metabolite level to parent compound level at 50 uM incubated for 6 hrs by HPLC and LC-MS/Ms method. The class given is ADME, cell-based. Summed up: as §2
The subject of data set [5] is Hepatocyte. The experiment in a line: Drug metabolism in Wistar rat hepatocytes assessed as ratio of epoxide N-glucuronide metabolite level to parent compound level at 50 uM incubated for 6 hrs by HPLC and LC-MS/Ms method. The class given is ADME, cell-based. Summed up:
as §2

Data set [6] relates to Hepatocyte. Briefly: Drug metabolism in Wistar rat hepatocytes assessed as ratio of N-glucuronide metabolite level to parent compound level at 50 uM incubated for 6 hrs by HPLC and LC-MS/Ms method. Type of data set: ADME, cell-based. Summed up: as §2
The test system of data set [7] is Hepatocyte. Briefly: Drug metabolism in Wistar rat hepatocytes assessed as ratio of 10,11-epoxide metabolite level to parent compound level at 50 uM incubated for 6 hrs by HPLC and LC-MS/Ms method. The class given is ADME, cell-based. Summed up:
as §2

Data set [8] relates to Hepatocyte. Briefly: Stability in Wistar rat hepatocytes assessed as 10,11-epoxide N-glucuronide metabolite formation at 500 uM incubated for 6 hrs by HPLC and LC-MS/Ms method. Type of data set: ADME, cell-based. In short, it runs like this:
as §1

Data set [9] deals with Hepatocyte. The experiment in a line: Stability in Wistar rat hepatocytes assessed as 10,11-epoxide N-glucuronide metabolite formation at 100 uM incubated for 6 hrs by HPLC and LC-MS/Ms method. The class given is ADME, cell-based. Summed up:
as §1

Data set [10] has as its system Liver microsomes. Briefly: Stability in human liver microsomes assessed as oxidative defluorination at 50 uM incubated for 60 mins by HPLC and LC-MS/Ms method. The class given is ADME, Microsome. The conditions noted are these: 1 h. In short, it runs like this: (§3)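 Pooled human liver microsomes (150 donors, both sexes), 1 mg/mL protein, with substrate at 50 μM and NADPH at 1 mM. Incubated in 0.1 M potassium phosphate, pH 7.4, for 60 min at 37 °C; controls lacked NADPH. The reaction was stopped with ice-cold acetonitrile, and the supernatant was dried, reconstituted in methanol/water and analysed by HPLC-UV and ESI LC–MS (4000 Qtrap).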

For data set [11], the system named is Liver microsomes. Briefly: Stability in human liver microsomes assessed as dioxygenated metabolite formation at 50 uM incubated for 60 mins by HPLC and LC-MS/Ms method. Type of data set: ADME, Microsome. To be noted: 1 h. In short, it runs like this: as §3
In general terms: Liver microsomes are a subcellular fraction often used to study metabolism.

Data set [12] concerns Liver microsomes. The experiment in a line: Stability in human liver microsomes assessed as diol formation at 50 uM incubated for 60 mins by HPLC and LC-MS/Ms method. The class given is ADME, Microsome. To be noted: 1 h. In short, it runs like this:
as §3

For data set [13], the system named is Liver microsomes. The experiment in a line: Drug metabolism in human liver microsomes assessed as 10,11 epoxidation level at 50 uM incubated for 60 mins by HPLC and LC-MS/Ms method. The conditions noted are these: 1 h. Type of data set: ADME, Microsome. In short, it runs like this: as §3
A short description of data set [14]: Drug metabolism in human liver microsomes assessed as compound turnover at 50 uM incubated for 60 mins by HPLC and LC-MS/Ms method. The class given is ADME, Microsome. The conditions noted are these: read-out: Drug metabolism. In short, it runs like this:
as §3

For data set [15], the system named is Hepatocyte. The experiment in a line: Stability in Wistar rat hepatocytes assessed as 10,11-epoxide N-glucuronide metabolite formation at 1 mM incubated for 6 hrs by HPLC and LC-MS/Ms method. Type of data set: ADME, cell-based. To be noted: 1000 µM. Summed up: as §1
Data set [16] deals with Hepatocyte. Briefly: Drug metabolism in Wistar rat hepatocytes assessed as GSH adduct formation at 50 uM incubated for 6 hrs by HPLC and LC-MS/Ms method. Type of data set: ADME, cell-based. Summed up:
as §2

The structures appear in SMILES notation.

`NC(=O)N1c2ccc(Cl)cc2C=Cc2cc(Cl)ccc21`: the Stability result in [1], in data set [2], in [3] and in data set [4] was “Stable” in each case. The values for the Ratio in data set [5], in [6] and in data set [7] were 0.21, 0.22 and 0.14, respectively.

Regarding `NC(=O)N1c2ccccc2C=Cc2cc(Cl)ccc21`, the Stability result in data set [8], in data set [2], in data set [3] and in [4] was “Stable” throughout. Besides, the Ratio in data set [5] is listed as 0.11; in data set [6] it was 2.04; in data set [7] it was 0.21.

As to `NC(=O)N1c2ccccc2C=Cc2cc(Br)ccc21`, the Stability entry in data set [2] and in data set [4] was “Stable” each time.

Take `NC(=O)N1c2ccccc2C=Cc2cc(F)ccc21`: the Stability entry in data set [1], in data set [3] and in [4] was “Stable” in each case. For the same molecule, the Ratio is reported as 0.41 in data set [2], 0.15 in data set [5], 0.784 in data set [6] and 0.28 in data set [7].

For the molecule `NC(=O)N1c2ccc(Br)cc2C=Cc2cc(Br)ccc21`, the Stability entry in [9], in data set [2], in data set [3] and in [4] was “Stable” each time. Also, the results for the Ratio in [6] and in data set [7] were 0.27 and 0.19, respectively.

As to `NC(=O)N1c2ccc(F)cc2C=Cc2cc(F)ccc21`, the Stability result in data set [10], in [11], in [12], in [8], in data set [2] and in [3] was “Stable” throughout. In data set [4], the Stability result is “Stable”. Besides, in data set [13], the Drug metabolism result is “Active”. In [14], the metabolised at 1 h, 50 µM was determined as 1%. For the same molecule, the values for the Ratio in [5], in [6] and in [7] were 0.02, 0.18 and 0.07, respectively.

With `NC(=O)N1c2ccccc2C=Cc2ccccc21` [CARBAMAZEPINE], the Stability result in data set [11], in [12], in data set [15] and in data set [3] was “Stable” in each case. Also, the Drug metabolism entry in data set [13] and in [16] was “Active” in each case. For the same molecule, the metabolised at 1 h, 50 µM in [14] was determined as 1%. Besides, the Ratio in data set [2] was found to be 0.32; in data set [4], 0.08; in [5], 0.24; in data set [6] it was 0.63; in data set [7], 0.52.
